We go through 2 molecules from ChEMBL document CHEMBL1938298, “Synthesis and characterization of [¹²⁵I]2-iodo N-[(S)-{(S)-1-methylpiperidin-2-yl}(phenyl)methyl]3-trifluoromethyl-benzamide as novel imaging probe for glycine transporter 1” (Bioorg Med Chem, 2011).

Calls of active or inactive are those of the source. The calls are words filed in the database; no cut-off is given here.

In data set [1] the target is T1, Sodium- and chloride-dependent glycine transporter 1 (Rattus norvegicus) (UniProt P28572).
T1 sequence (whole entry): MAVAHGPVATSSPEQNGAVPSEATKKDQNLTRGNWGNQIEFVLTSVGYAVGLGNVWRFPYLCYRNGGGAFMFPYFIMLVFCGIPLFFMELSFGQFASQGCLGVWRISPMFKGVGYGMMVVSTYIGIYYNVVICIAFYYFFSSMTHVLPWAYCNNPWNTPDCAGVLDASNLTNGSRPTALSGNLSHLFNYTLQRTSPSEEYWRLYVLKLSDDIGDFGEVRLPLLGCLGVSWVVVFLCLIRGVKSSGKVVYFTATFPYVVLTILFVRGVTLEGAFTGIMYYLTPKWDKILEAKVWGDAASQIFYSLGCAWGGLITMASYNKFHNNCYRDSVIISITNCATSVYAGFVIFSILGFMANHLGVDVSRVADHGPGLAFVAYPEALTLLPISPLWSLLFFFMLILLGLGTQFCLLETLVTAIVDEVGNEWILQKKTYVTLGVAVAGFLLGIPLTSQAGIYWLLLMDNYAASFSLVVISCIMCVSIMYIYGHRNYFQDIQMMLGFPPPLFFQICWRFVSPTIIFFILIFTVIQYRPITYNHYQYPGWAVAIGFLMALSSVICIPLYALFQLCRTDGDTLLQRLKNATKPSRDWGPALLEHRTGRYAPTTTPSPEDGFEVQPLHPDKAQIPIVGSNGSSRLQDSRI
The experiment in a line: Binding affinity to GlyT1 in rat brain cerebellar gray matter at 0.03 to 0.04 nM preincubated for 20 mins in binding buffer before compound addition measured after 30 mins by autoradiography relative to control. The data set is classed as tissue-based. The note with it: tested as the 125I-labelled form.

Data set [2] concerns the target T1, Sodium- and chloride-dependent glycine transporter 1 (Rattus norvegicus). The experiment in a line: Binding affinity to GlyT1 in rat brain thalamus at 0.03 to 0.04 nM preincubated for 20 mins in binding buffer before compound addition measured after 30 mins by autoradiography in presence of 0.01 mM GlyT1 inhibitor SSR504734 relative to control. The note with it: tested as the 125I-labelled form. The format is tissue-based.

The test system of data set [3] is Mus musculus. Put plainly: In vivo binding affinity to GlyT1 in ddY mouse brain striatum at 33.3 kBq, iv after 30 mins in presence of nonradioactive compound 2 mg/kg, iv administered 15 mins prior to compound administration relative to control. The format is functional, organism-based. Also noted: dose 2 mg/kg. The note with it: tested as the 125I-labelled form.

The target in data set [4] is T1, Sodium- and chloride-dependent glycine transporter 1 (Rattus norvegicus). The experiment in a line: Binding affinity to GlyT1 in rat brain cerebellum at 0.03 to 0.04 nM preincubated for 20 mins in binding buffer before compound addition measured after 30 mins by autoradiography in presence of 0.01 mM GlyT1 inhibitor HPCP relative to control. The format is tissue-based. The following applies: tested as the 125I-labelled form. Put shortly: (§1)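 Rat brain sagittal sections (20 µm) preincubated 20 min at 25 °C in Tris-HCl buffer pH 7.5 (NaCl, KCl, MgCl2, CaCl2), then 30 min at 25 °C with [125I] tracer (100 kBq, 0.03–0.04 nM) plus competitor (10 µM; glycine 1 or 10 mM). Cold washes, imaging plate 3 days, ROI PSL minus background per mm². % control from ≥triplicate slices, three rats.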

Data set [5] has the same target. Put plainly: Binding affinity to GlyT1 in rat brain cerebellar white matter at 0.03 to 0.04 nM preincubated for 20 mins in binding buffer before compound addition measured after 30 mins by autoradiography relative to control. The data set is classed as tissue-based. The note with it: tested as the 125I-labelled form.
Data set [6] shares this target. Put plainly: Binding affinity to GlyT1 in rat brain cerebral cortex at 0.03 to 0.04 nM preincubated for 20 mins in binding buffer before compound addition measured after 30 mins by autoradiography in presence of 0.01 mM GlyT2 inhibitor ORG25543 relative to control. The data set is classed as tissue-based. The note with it: tested as the 125I-labelled form. The essentials: as §1

The target is the same in data set [7]. The experiment in a line: Binding affinity to GlyT1 in rat brain hippocampus at 0.03 to 0.04 nM preincubated for 20 mins in binding buffer before compound addition measured after 30 mins by autoradiography in presence of 10 mM GlyT1 substrate glycine relative to control. The format is tissue-based. The following applies: tested as the 125I-labelled form. The essentials: as §1

For data set [8] the target is unchanged. The experiment in a line: Binding affinity to GlyT1 in rat brain medullary region at 0.03 to 0.04 nM preincubated for 20 mins in binding buffer before compound addition measured after 30 mins by autoradiography in presence of 0.01 mM NMDA receptor glycine site antagonist L-701,324 relative to control. The format is tissue-based. The note with it: tested as the 125I-labelled form. The essentials: as §1

Data set [9] shares this target. Put plainly: Binding affinity to GlyT1 in rat brain corpus callosum at 0.03 to 0.04 nM preincubated for 20 mins in binding buffer before compound addition measured after 30 mins by autoradiography in presence of GlyT1 inhibitor N-Me-SSR504734 relative to control. The data set is classed as tissue-based. The note with it: tested as the 125I-labelled form. Put shortly: as §1

In data set [10] the test system is Mus musculus. The experiment in a line: In vivo binding affinity to GlyT1 in ddY mouse brain striatum at 33.3 kBq, iv after 30 mins in presence of N-Me-SSR504734 2 mg/kg, iv administered 15 mins prior to compound administration relative to control. The format is functional, organism-based. Also noted: dose 2 mg/kg. The following applies: tested as the 125I-labelled form.

The target in data set [11] is T1, Sodium- and chloride-dependent glycine transporter 1 (Rattus norvegicus). The experiment in a line: Binding affinity to GlyT1 in rat brain hippocampus at 0.03 to 0.04 nM preincubated for 20 mins in binding buffer before compound addition measured after 30 mins by autoradiography in presence of 0.01 mM GlyT1 inhibitor ALX5407 relative to control. The data set is classed as tissue-based. The note with it: tested as the 125I-labelled form. Put shortly: as §1

Data set [12] concerns Nucleic Acid. Put plainly: Ratio of drug level in brain to blood in ddY mouse at 11.1 kBq, iv after 60 min by gamma counting. The format is ADME, organism-based. The note with it: 1 h.
Data set [13] concerns Pancreas. Put plainly: Drug uptake in ddY mouse pancreas at 11.1 kBq, iv after 180 min by gamma counting. The format is ADME, organism-based. The following applies: in vivo, 3 h. Put shortly: (§2)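 Male ddY mice (6 weeks, 30–35 g) were given about 11.1 kBq of [125I]tracer in 0.1 mL i.v. via the tail vein. At each time point the animals were killed and organs dissected, weighed and gamma-counted. Uptake is expressed as % injected dose per gram of tissue, mean ± SD, n = 5–6.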

Data set [14] is described as follows: Metabolic stability in ddY mouse brain assessed as compound remaining at 185 kBq after 30 mins by radio-TLC. The data set is classed as ADME, tissue-based. The note with it: read-out: Stability.
Data set [15] concerns Blood. Put plainly: Drug uptake in ddY mouse blood at 11.1 kBq, iv after 60 min by gamma counting. The data set is classed as ADME, organism-based. The note with it: in vivo, 1 h. Put shortly: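 Male ddY mice (6 weeks, 30–35 g) received about 11.1 kBq [125I]tracer in 0.1 mL i.v. via tail vein. Killed at set times, organs dissected and weighed, radioactivity gamma counted. Reported as % injected dose/g tissue, mean ± SD, n = 5–6.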

Data set [16] relates to Lung. The experiment in a line: Drug uptake in ddY mouse lung at 11.1 kBq, iv after 5 min by gamma counting. The format is ADME, organism-based. The following applies: in vivo. The essentials:
as §2

Consider `CN1CCCC[C@H]1[C@@H](NC(=O)c1cccc(C(F)(F)F)c1I)c1ccccc1`, for which the outcome in data set [1] was inactive. The Activity in [2] was 29.6%; in data set [4], 23%; in data set [6], 95.1%; in data set [7] it was 71.5%; in data set [8], 104%; in data set [9], 20.2%. The Activity in [11] is 63.2%. Moreover, the outcome in data set [3], in data set [5] and in [10] was Active.
For the molecule `CN1CCCC[C@H]1[C@@H](NC(=O)c1cccc(C(F)(F)F)c1[125I])c1ccccc1`, the Ratio in data set [12] came to 2.32. Further, the Drug uptake in data set [13] was 4.84 % ID/g; in data set [15] it was 0.8 % ID/g; in [16], 19.3 % ID/g. Besides, the remaining at 0.5 h in [14] was determined as 90%.
